Results published in ChEMBL document CHEMBL1155262, “A new class of anticonvulsants possessing 6 Hz activity: 3,4-dialkyloxy thiophene bishydrazones” (Eur J Med Chem, 2009).
Activity calls are given as the source filed them. No cut-off for these calls is given here.

Experiments:
Mus musculus [1] = assay: Anticonvulsant activity in mouse CF1 albino assessed as inhibition of subcutaneous metrazole-induced seizure at 300 mg/kg, ip after 0.5 hrs; format: functional, organism-based; design: dose 300 mg/kg
Mus musculus [2] = assay: Anticonvulsant activity in mouse CF1 albino assessed as inhibition of maximal electric shock-induced seizure at 300 mg/kg, ip after 0.5 hrs; format: functional, organism-based; design: dose 300 mg/kg
Outline: (§1)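 Male CF-1 albino mice (18–25 g); compound suspended in 0.5% methyl cellulose/water or PEG 200, given i.p. at 30, 100 and 300 mg/kg (0.01 mL/g). Tested 0.5 or 4 h after dosing. Protection = abolition of hind limb tonic extensor component of MES seizure.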

Mus musculus [3] = assay: Anticonvulsant activity in mouse CF1 albino assessed as inhibition of maximal electric shock-induced seizure at 300 mg/kg, ip after 4 hrs; format: functional, organism-based; design: dose 300 mg/kg; outline: as §1
Mus musculus [4] = assay: Anticonvulsant activity in mouse CF1 albino assessed as inhibition of subcutaneous metrazole-induced seizure at 300 mg/kg, ip after 4 hrs; format: functional, organism-based; design: dose 300 mg/kg
Mus musculus [5] = assay: Neurotoxicity against ip dosed mouse CF1 albino assessed as minimal motor impairment after 0.5 hrs by rotord test; format: toxicity, organism-based; conditions: in vivo
Outline: (§2)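 Rotorod minimal motor impairment in male CF-1 albino mice (18–25 g) after i.p. dosing at 30, 100 or 300 mg/kg in 0.5% methyl cellulose/water or PEG 200. Mice placed on a rod rotating at 6 rpm at 0.5 or 4 h. Value is minimum dose causing impairment in at least one mouse.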

Mus musculus [6] = assay: Neurotoxicity against mouse CF1 albino assessed as minimal motor impairment at 300 mg/kg, ip after 4 hrs by rotord test; format: toxicity, organism-based; design: dose 300 mg/kg, route intraperitoneal; conditions: in vivo; outline: as §2
Mus musculus [7] = assay: Anticonvulsant activity in mouse CF1 albino assessed as inhibition of minimal electric shock-induced seizure at 50 mg/kg, ip after 2 hrs; format: functional, organism-based; design: dose 50 mg/kg
Outline: (§3)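 6 Hz psychomotor seizure model in male CF-1 albino mice dosed i.p. Four mice per time point (0.25, 0.5, 1, 2, 4 h) received corneal-electrode current of 32 mA for 3 s. Untreated mice show a minimal clonic phase followed by stereotyped automatistic behaviour. Results given as number protected out of 4.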

Mus musculus [8] = assay: Anticonvulsant activity in mouse CF1 albino assessed as inhibition of minimal electric shock-induced seizure at 50 mg/kg, ip after 0.25 hrs; format: functional, organism-based; design: dose 50 mg/kg; outline: as §3
Mus musculus [9] = assay: Anticonvulsant activity in mouse CF1 albino assessed as inhibition of minimal electric shock-induced seizure at 50 mg/kg, ip after 0.5 hrs; format: functional, organism-based; design: dose 50 mg/kg; outline: as §3
Mus musculus [10] = assay: Anticonvulsant activity in mouse CF1 albino assessed as inhibition of minimal electric shock-induced seizure at 50 mg/kg, ip after 1 hr; format: functional, organism-based; design: dose 50 mg/kg; outline: as §3
Mus musculus [11] = assay: Anticonvulsant activity in mouse CF1 albino assessed as inhibition of minimal electric shock-induced seizure at 50 mg/kg, ip after 4 hrs; format: functional, organism-based; design: dose 50 mg/kg; outline: as §3
Mus musculus [12] = assay: Anticonvulsant activity in mouse CF1 albino assessed as inhibition of minimal electric shock-induced seizure at 100 mg/kg, ip after 2 hrs; format: functional, organism-based; design: dose 100 mg/kg; outline: as §3
Mus musculus [13] = assay: Anticonvulsant activity in mouse CF1 albino assessed as inhibition of minimal electric shock-induced seizure at 100 mg/kg, ip after 0.5 hrs; format: functional, organism-based; design: dose 100 mg/kg; outline: as §3
Mus musculus [14] = assay: Anticonvulsant activity in mouse CF1 albino assessed as inhibition of minimal electric shock-induced seizure at 100 mg/kg, ip after 4 hrs; format: functional, organism-based; design: dose 100 mg/kg; outline: as §3
Mus musculus [15] = assay: Anticonvulsant activity in mouse CF1 albino assessed as inhibition of minimal electric shock-induced seizure at 100 mg/kg, ip after 1 hr; format: functional, organism-based; design: dose 100 mg/kg; outline: as §3
Mus musculus [16] = assay: Anticonvulsant activity in ip dosed mouse CF1 albino assessed as inhibition of maximal electric shock-induced seizure after 4 hrs; format: functional; outline: as §1
Mus musculus [17] = assay: Neurotoxicity against ip dosed mouse CF1 albino assessed as minimal motor impairment after 4 hrs by rotord test; format: toxicity, organism-based; conditions: in vivo; outline: as §2
Mus musculus [18] = assay: Neurotoxicity against mouse CF1 albino assessed as minimal motor impairment at 300 mg/kg, ip after 0.5 hrs by rotord test; format: toxicity, organism-based; design: dose 300 mg/kg, route intraperitoneal; conditions: in vivo; outline: as §2
Mus musculus [19] = assay: Anticonvulsant activity in ip dosed mouse CF1 albino assessed as inhibition of subcutaneous metrazole-induced seizure after 4 hrs; format: functional
Mus musculus [20] = assay: Anticonvulsant activity in mouse CF1 albino assessed as inhibition of minimal electric shock-induced seizure at 100 mg/kg, ip after 0.25 hrs; format: functional, organism-based; design: dose 100 mg/kg; outline: as §3

| Compound | Activity (Mus musculus [1]) | Activity (Mus musculus [2]) | Activity (Mus musculus [3]) | Activity (Mus musculus [4]) | Activity (Mus musculus [5]) [mg/kg] | Activity (Mus musculus [6]) | Activity (Mus musculus [14]) | other results |
| --- | --- | --- | --- | --- | --- | --- | --- | --- |
| CCCOc1c(C(=O)N/N=C/c2ccc([N+](=O)[O-])cc2)sc(C(=O)N/N=C/c2ccc([N+](=O)[O-])cc2)c1OCCC | inactive | inactive | inactive | inactive | 100 | Not Active | – | – |
| CCCCCCCOc1c(C(=O)N/N=C/c2ccc3c(c2)c2ccccc2n3CC)sc(C(=O)N/N=C/c2ccc3c(c2)c2ccccc2n3CC)c1OCCCCCCC | – | – | – | – | – | – | – | Activity (Mus musculus [7]): inactive; Activity (Mus musculus [8]): inactive; Activity (Mus musculus [9]): inactive; Activity (Mus musculus [10]): inactive; Activity (Mus musculus [11]): inactive |
| CCCOc1c(C(=O)N/N=C/c2cccnc2N)sc(C(=O)N/N=C/c2cccnc2N)c1OCCC | – | – | – | – | – | – | inactive | Activity (Mus musculus [12]): inactive; Activity (Mus musculus [13]): inactive; Activity (Mus musculus [15]): inactive |
| CCCOc1c(C(=O)N/N=C2/C(=O)Nc3ccccc32)sc(C(=O)N/N=C2/C(=O)Nc3ccccc32)c1OCCC | inactive | inactive | – | inactive | 100 | – | inactive | Activity (Mus musculus [16]): 300 mg/kg; Activity (Mus musculus [17]): 300 mg/kg; Activity (Mus musculus [12]): inactive; Activity (Mus musculus [15]): inactive |
| CCCOc1c(C(=O)NN)sc(C(=O)NN)c1OCCC | inactive | inactive | inactive | inactive | 100 | Not Active | – | – |
| CCCCCCCOc1c(C(=O)NN)sc(C(=O)NN)c1OCCCCCCC | inactive | inactive | – | inactive | – | Not Active | – | Activity (Mus musculus [16]): 100 mg/kg; Activity (Mus musculus [18]): Not Active |
| CCCOc1c(C(=O)N/N=C(/C)c2cc(Cl)sc2Cl)sc(C(=O)N/N=C(/C)c2cc(Cl)sc2Cl)c1OCCC | inactive | inactive | inactive | – | 300 | Not Active | – | Activity (Mus musculus [19]): 300 mg/kg |
| C/C(=N\NC(=O)c1sc(C(=O)N/N=C(\C)c2cccs2)c(OCc2ccccc2)c1OCc1ccccc1)c1cccs1 | inactive | inactive | – | inactive | – | Not Active | – | Activity (Mus musculus [16]): 300 mg/kg; Activity (Mus musculus [18]): Not Active |
| CCCOc1c(C(=O)N/N=C/c2ccccc2O)sc(C(=O)N/N=C/c2ccccc2O)c1OCCC | inactive | inactive | inactive | – | – | Not Active | inactive | Activity (Mus musculus [20]): inactive; Activity (Mus musculus [12]): inactive; Activity (Mus musculus [19]): 300 mg/kg; Activity (Mus musculus [18]): Not Active |
| CCCCCCCOc1c(C(=O)N/N=C2/C(=O)Nc3ccccc32)sc(C(=O)N/N=C2/C(=O)Nc3ccccc32)c1OCCCCCCC | – | – | – | – | – | – | – | Activity (Mus musculus [20]): inactive; Activity (Mus musculus [15]): inactive |
| CCCOc1c(C(=O)N/N=C(/C)c2ccsc2)sc(C(=O)N/N=C(/C)c2ccsc2)c1OCCC | – | – | – | – | – | – | inactive | Activity (Mus musculus [20]): inactive |
| CCCOc1c(C(=O)N/N=C/c2cc([N+](=O)[O-])ccc2Br)sc(C(=O)N/N=C/c2cc([N+](=O)[O-])ccc2Br)c1OCCC | inactive | inactive | inactive | inactive | 300 | Not Active | – | – |
